Data on 25 compounds can be found in ChEMBL document CHEMBL1126276, “Synthesis and antimalarial properties of 1-imino derivatives of 7-chloro-3-substituted-3,4-dihydro-1,9(2H,10H)-acridinediones and related structures” (J Med Chem, 1992).

“And” between values parts separate entries of the source, which are not always exact repeats. Equal values may be shown once.

Common to all, as to type: functional
Experiment [1] has as its system Plasmodium berghei. Nature of the experiment: Antimalarial activity in Plasmodium berghei infected mice (Mus musculus) after subcutaneous 160 mg/kg dose. Summed up:
(§1)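 Normal drug-sensitive P. berghei strain in mice. Compound dissolved or suspended in sesame or peanut oil, given parenterally as a single subcutaneous dose 72 h postinfection.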

Experiment [2] deals with Plasmodium berghei. The experiment in a line: Antimalarial activity in Plasmodium berghei infected mice (Mus musculus) after subcutaneous 320 mg/kg dose. The gist of the method: as §1
The test system of experiment [3] is Plasmodium berghei. Nature of the experiment: Antimalarial activity in Plasmodium berghei infected mice (Mus musculus) after subcutaneous 640 mg/kg dose. The gist of the method:
as §1

Experiment [4] relates to Plasmodium berghei. Nature of the experiment: Antimalarial activity in Plasmodium berghei infected mice (Mus musculus) after 40 mg/kg subcutaneous dose. The gist of the method:
(§2)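 […] in mice infected with a normal drug-sensitive P. berghei strain. Compound dissolved or suspended in sesame or peanut oil, given as a single subcutaneous dose 72 h postinfection.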

In experiment [5] the test system is Plasmodium berghei. Nature of the experiment: Antimalarial activity in Plasmodium berghei infected mice (Mus musculus) after 160 mg/kg subcutaneous dose. The gist of the method:
as §2

Experiment [6] has as its system Plasmodium berghei. The experiment in a line: Antimalarial activity Plasmodium berghei infected mice (Mus musculus) after 640 mg/kg subcutaneous dose. Summed up:
as §2

In experiment [7] the test system is Plasmodium berghei. The experiment in a line: Antimalarial activity in Plasmodium berghei infected mice (Mus musculus) after 80 mg/kg subcutaneous dose. Summed up:
as §2

Experiment [8] relates to Plasmodium berghei. The experiment in a line: Antimalarial activity in Plasmodium berghei infected mice (Mus musculus) after 20 mg/kg subcutaneous dose. Summed up:
as §2

As for `CN1CCN(CCC/N=C2\CC(c3ccc(Cl)c(Cl)c3)Cc3c2c(=O)c2cc(Cl)ccc2n3O)CC1` (centres undefined), the “No. of cured mice” value with Plasmodium berghei [1], with Plasmodium berghei [2] and with Plasmodium berghei [3] was 5 each time. Besides, the “Delta mean survival time” value in the experiment on Plasmodium berghei [4] is 7.4.

Take `O=C1CC(c2ccc(C(F)(F)F)cc2)Cc2nc3cccc(Cl)c3c(O)c21` (centres undefined): the “No. of cured mice” value in the experiment with Plasmodium berghei [1] and in the experiment with Plasmodium berghei [3] was 5 each time. For the same compound, the “Delta mean survival time” value in the experiment on Plasmodium berghei [4] turned out to be 8.7.

For the compound `CC1(C)CC(=O)c2c(nc3ccc(Cl)cc3c2O)C1`, the “No. of cured mice” value was 3 in the experiment with Plasmodium berghei [2] and 4 in the experiment with Plasmodium berghei [3].

`O=C1CC(c2ccc(Cl)cc2Cl)Cc2nc3c(Cl)ccc(Cl)c3c(O)c21` (centres undefined): the “Delta mean survival time” value is reported as 0.3 in the experiment on Plasmodium berghei [5], -0.1 in the experiment with Plasmodium berghei [6] and 0.1 in the experiment with Plasmodium berghei [4].

`CN(C)CCC/N=C1\CC(c2ccncc2)Cc2c1c(=O)c1cc(Cl)ccc1n2O` (centres undefined): the “Delta mean survival time” value in the experiment on Plasmodium berghei [5] is 0; in the experiment with Plasmodium berghei [6], 1.4; with Plasmodium berghei [4], 0.

Turning to `CN(C)CCC/N=C1\CC(c2ccc(C(F)(F)F)cc2)Cc2nc3c(Cl)cc(Cl)cc3c(O)c21` (centres undefined), the “No. of cured mice” value worked out at 4 with Plasmodium berghei [1], 5 with Plasmodium berghei [2] and 5 in the experiment with Plasmodium berghei [3]. In addition, the “Delta mean survival time” value in the experiment on Plasmodium berghei [5] was found to be 8; with Plasmodium berghei [7], 8.2; in the experiment on Plasmodium berghei [4], 6.3.

Turning to `CN(C)CCC/N=C1\CC(c2ccccc2Cl)Cc2nc3ccc(Cl)cc3c(O)c21` (centres undefined), the figures for the “No. of cured mice” value with Plasmodium berghei [1], with Plasmodium berghei [2] and with Plasmodium berghei [3] were 2, 5 and 5, respectively. The “Delta mean survival time” value in the experiment with Plasmodium berghei [5] amounted to 11.3; in the experiment with Plasmodium berghei [7] it was 6.3; in the experiment with Plasmodium berghei [4], 5.6.

With `COc1ccc2nc3c(c(O)c2c1)/C(=N/CCCN(C)C)CC(c1ccc(C(F)(F)F)cc1)C3` (centres undefined), the “No. of cured mice” value came to 2 in the experiment with Plasmodium berghei [1], 5 with Plasmodium berghei [2] and 5 in the experiment on Plasmodium berghei [3]. The “Delta mean survival time” value is reported as 8.7 in the experiment on Plasmodium berghei [5], 0.7 with Plasmodium berghei [8], 6.1 in the experiment with Plasmodium berghei [7] and 5.5 in the experiment with Plasmodium berghei [4].

Take `CCCCCCC/N=C1\CC(c2cccc(C(F)(F)F)c2)Cc2c1c(=O)c1cc(Cl)ccc1n2O` (centres undefined): the “No. of cured mice” value with Plasmodium berghei [1] was found to be 3; with Plasmodium berghei [2], 5; with Plasmodium berghei [3], 5. The figures for the “Delta mean survival time” value in the experiment on Plasmodium berghei [5] and with Plasmodium berghei [7] were 5 and 2.8, respectively.

On to `O=C1CC(c2cccc(C(F)(F)F)c2)Cc2c1c(=O)c1cc(Cl)ccc1n2O` (centres undefined), for which the entries for the “No. of cured mice” value with Plasmodium berghei [1], in the experiment with Plasmodium berghei [2] and in the experiment on Plasmodium berghei [3] were 3, 5 and 5, respectively. In addition, the “Delta mean survival time” value in the experiment on Plasmodium berghei [5] came out at 13.4; in the experiment on Plasmodium berghei [8] it was 6; with Plasmodium berghei [7], 12.1; in the experiment with Plasmodium berghei [4] it was 8.8.

`CN(C)CCC/N=C1\CC(c2cccc(C(F)(F)F)c2)Cc2c1c(=O)c1cc(Cl)ccc1n2O` (centres undefined): the “No. of cured mice” value is given as 4 with Plasmodium berghei [1], 5 with Plasmodium berghei [2] and 5 in the experiment with Plasmodium berghei [3]. Besides, the “Delta mean survival time” value in the experiment with Plasmodium berghei [5] was 12.4; in the experiment with Plasmodium berghei [8], 4.8; in the experiment on Plasmodium berghei [7], 9.6; in the experiment with Plasmodium berghei [4], 6.9.

In the case of `COc1ccccc1C1CC(=O)c2c(nc3ccc(Cl)cc3c2O)C1` (centres undefined), the “No. of cured mice” value in the experiment with Plasmodium berghei [1] was 4; in the experiment on Plasmodium berghei [3] it was 5. The results for the “Delta mean survival time” value with Plasmodium berghei [5] and in the experiment on Plasmodium berghei [4] were 0.7 and 8.3, respectively.

Turning to `CCCC/N=C1\CC(c2ccc(Cl)c(Cl)c2)Cc2c1c(=O)c1cc(Cl)ccc1n2O` (centres undefined), the “No. of cured mice” value in the experiment with Plasmodium berghei [1] is given as 3; in the experiment with Plasmodium berghei [2] it was 5; in the experiment on Plasmodium berghei [3], 5. The “Delta mean survival time” value in the experiment with Plasmodium berghei [8] is 2.5; in the experiment on Plasmodium berghei [7] (80 mg/kg) it was 9.9 and 8.3; in the experiment with Plasmodium berghei [4] it was 6.1.

Regarding `O=C1CC(c2ccc(C(F)(F)F)cc2)Cc2nc3ccccc3c(O)c21` (centres undefined), the “No. of cured mice” value turned out to be 4 with Plasmodium berghei [1], 5 in the experiment on Plasmodium berghei [2] and 5 in the experiment on Plasmodium berghei [3]. Further, the “Delta mean survival time” value with Plasmodium berghei [5] was 10.8; with Plasmodium berghei [8], 2.7; with Plasmodium berghei [7] it was 8.2; in the experiment with Plasmodium berghei [4] it was 4.6.

For the compound `CC1(C)CC(=O)c2c(nc3ccccc3c2O)C1`, the figures for the “No. of cured mice” value in the experiment on Plasmodium berghei [1] and in the experiment on Plasmodium berghei [3] were 2 and 5, respectively. Moreover, the “Delta mean survival time” value was determined as 5.6 in the experiment with Plasmodium berghei [5] and 3.8 in the experiment on Plasmodium berghei [4].

`O=C1CC(c2ccc(Cl)c(Cl)c2)Cc2c1c(=O)c1c(Cl)c(Cl)ccc1n2O` (centres undefined): the “Delta mean survival time” value in the experiment on Plasmodium berghei [5] is given as 0.1; with Plasmodium berghei [6] it was 0.3.

As to `CN(C)CCCCCCC/N=C1\CC(c2ccc(Cl)c(Cl)c2)Cc2c1c(=O)c1cc(Cl)ccc1n2O` (centres undefined), the “No. of cured mice” value in the experiment on Plasmodium berghei [1], with Plasmodium berghei [2] and in the experiment with Plasmodium berghei [3] was 5 throughout. Moreover, the “Delta mean survival time” value is on record as 11.3 with Plasmodium berghei [7] and 6.5 in the experiment on Plasmodium berghei [4].

Turning to `O=C1CC(c2ccc(Cl)c(Cl)c2)Cc2c1c(=O)c1cc(Cl)ccc1n2O` (centres undefined), the “No. of cured mice” value in the experiment with Plasmodium berghei [1] amounted to 2; in the experiment with Plasmodium berghei [2] it was 5; in the experiment with Plasmodium berghei [3], 5. For the same compound, the “Delta mean survival time” value in the experiment on Plasmodium berghei [5] was determined as 11; in the experiment with Plasmodium berghei [8], 3.2; with Plasmodium berghei [7], 10.8; with Plasmodium berghei [4] it was 5.

Turning to `CCN(CC)CCOc1ccc(C2CC(=O)c3c(n([O-])c4ccc(Cl)cc4c3=O)C2)cc1.[Na+]` (centres undefined), the “Delta mean survival time” value in the experiment on Plasmodium berghei [5] came out at 1.5; in the experiment with Plasmodium berghei [6], 5.3.

Take `CN(C)CCC/N=C1\CC(c2ccc(C(F)(F)F)cc2)Cc2nc3cccc(Cl)c3c(O)c21` (centres undefined): the “No. of cured mice” value with Plasmodium berghei [1] was 4; in the experiment with Plasmodium berghei [3], 5. For the same compound, the “Delta mean survival time” value with Plasmodium berghei [5] was found to be 24.9; in the experiment on Plasmodium berghei [4], 7.7.

Regarding `CN(C)CCC/N=C1\CC(c2ccc(C(F)(F)F)cc2)Cc2nc3ccc(C(F)(F)F)cc3c(O)c21` (centres undefined), the “No. of cured mice” value in the experiment with Plasmodium berghei [3] is recorded as 5. Moreover, the figures for the “Delta mean survival time” value in the experiment with Plasmodium berghei [5] and with Plasmodium berghei [4] were 7.1 and 3.1, respectively.

As to `CN(C)CCC/N=C1\CC(c2ccc(C3CCCCC3)cc2)Cc2c1c(=O)c1cc(Cl)ccc1n2O` (centres undefined), the “No. of cured mice” value in the experiment on Plasmodium berghei [1] is given as 3; in the experiment on Plasmodium berghei [3], 5. The entries for the “Delta mean survival time” value in the experiment with Plasmodium berghei [5] and in the experiment on Plasmodium berghei [4] were 9.4 and 5, respectively.

With `O=C1CC(c2ccc(C(F)(F)F)cc2)Cc2nc3ccc(F)cc3c(O)c21` (centres undefined), the “No. of cured mice” value in the experiment on Plasmodium berghei [3] worked out at 5. The “Delta mean survival time” value in the experiment with Plasmodium berghei [5] came to 8.9; in the experiment on Plasmodium berghei [4], 7.1.

As for `O=c1c2c(n(O)c3ccc(Cl)cc13)CC(c1ccc(Cl)c(Cl)c1)C/C2=N\CCCN1CCCCC1` (centres undefined), the “No. of cured mice” value was determined as 4 in the experiment on Plasmodium berghei [1], 5 with Plasmodium berghei [2] and 5 in the experiment with Plasmodium berghei [3]. Besides, the “Delta mean survival time” value is reported as 8.7 in the experiment on Plasmodium berghei [5], 9.2 in the experiment on Plasmodium berghei [7] and 5.9 with Plasmodium berghei [4].

As for `CCCC/N=C1\CC(c2ccc(C(F)(F)F)cc2)Cc2nc3ccc(Cl)cc3c(O)c21` (centres undefined), the “No. of cured mice” value stood at 1 in the experiment on Plasmodium berghei [1] and 5 with Plasmodium berghei [3]. In addition, the “Delta mean survival time” value is 10.1 with Plasmodium berghei [5] and 6 with Plasmodium berghei [4].
